Measurements from different studies.
Lines come from different studies, so protocols differ.
ALK: ALK tyrosine kinase receptor (ALK, Homo sapiens, UniProt Q9UM73)
ALK L1196M: ALK tyrosine kinase receptor (ALK, Homo sapiens, UniProt Q9UM73, L1196M)
ALK C1156Y: ALK tyrosine kinase receptor (ALK, Homo sapiens, UniProt Q9UM73, C1156Y)

Compound	target	effect on	action	technique	tested at	measurement	value
C#Cc1cnc(Nc2ccnc(CO)c2)nc1Nc1ccccc1S(C)(=O)=NC#N (stereo not shown)	ALK	enzyme activity	inhibitor	radiometric	1 µM	remaining activity	27.6%
COc1ccc2[nH]c3c4[nH]c5ccc(OC)cc5c4c4c(c3c2c1)C(=O)NC4=O	ALK	binding	–	–	1 µM	remaining binding	55%
C#Cc1cnc(Nc2ccc(CO)nc2)nc1Nc1ccccc1S(C)(=O)=NC#N (stereo not shown)	ALK	enzyme activity	inhibitor	radiometric	1 µM	remaining activity	18.9%
C[C@H]1CC[C@H](n2c3cnccc3c3cnc(Nc4ccc5c(n4)CCN(C(=O)CO)C5)nc32)CC1	ALK	binding	–	–	1 µM	remaining binding	84%
CCCCC(=O)Nc1ccc(-c2ccc3ncn(CCC)c(=O)c3c2)cn1	ALK L1196M	binding	–	competition with immobilised ligand	0.5 µM	remaining binding	100%
CO[C@@H]1[C@H](N(C)C(=O)c2ccccc2)C[C@H]2O[C@]1(C)n1c3ccccc3c3c4c(c5c6ccccc6n2c5c31)C(=O)NC4	ALK L1196M	enzyme activity	inhibitor	–	1 µM	inhibition	42%
CN1CCN(C(=O)c2ccc(NC(=O)Nc3ccc(N(C)c4ccnc(Nc5ccc(CS(C)(=O)=O)cc5)n4)cc3)cc2)CC1	ALK C1156Y	binding	–	–	1 µM	remaining binding	64%
C1=C/COCc2cc(ccc2OCCN2CCCC2)Nc2nccc(n2)-c2cccc(c2)COC/1	ALK	binding	–	–	0.1 µM	remaining binding	73%
C=CC(=O)N1CCC([C@@H]2CCNc3c(C(N)=O)c(-c4ccc(Oc5ccccc5)cc4)nn32)CC1	ALK	cell-free assay	–	–	1 µM	inhibition	5%
CNC(=O)c1ccccc1Nc1nc(Nc2ccc(CO)cc2)ncc1Cl	ALK	enzyme activity	inhibitor	radiometric	1 µM	remaining activity	1.07%
Cc1ccc(NC(=O)c2ccnc(C(F)(F)F)c2)cc1-c1cc(OCCO)nc(N2CCOCC2)c1	ALK C1156Y	binding	–	–	1 µM	remaining binding	100%
CC#CC(=O)N1CCC[C@H]1c1nc(-c2ccc(C(=O)Nc3ccccn3)cc2)c2c(N)nccn12	ALK L1196M	enzyme activity	inhibitor	–	1 µM	inhibition	11%
CS(=O)(=O)c1ccccc1Nc1nc(Nc2ccnc(CO)c2)ncc1Cl	ALK	enzyme activity	inhibitor	radiometric	1 µM	remaining activity	10.2%
